DNMT1 block: inhibitors of human DNMT1; DNMT1 molecular beacon, Hinp1I cleavage, fluorescence; inhibition (reported as % activation of signal), % at 10 µM; actives 0.83% (n = 360,000); in the data active = inhibition above about 50%
Scp-1 inhibitor: blocks human Scp-1 phosphatase activity; Q9GZU7; Recombinant Scp1, phosphopeptide, malachite green phosphate absorbance; inhibition, % at 20 µM; actives 0.88% (n = 340,000);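 active = inhibition above about 50% at 20 µM, limit read from the data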
Target sequence (Q9GZU7 76-261 limits assumed): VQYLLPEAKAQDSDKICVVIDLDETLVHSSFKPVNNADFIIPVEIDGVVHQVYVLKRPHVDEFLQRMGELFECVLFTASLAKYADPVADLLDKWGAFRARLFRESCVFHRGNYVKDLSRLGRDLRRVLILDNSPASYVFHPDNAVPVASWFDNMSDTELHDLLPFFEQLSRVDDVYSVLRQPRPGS
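Times: enzyme reaction 45 min at room temperature, colour 5 min, stabilisation 30 min. Material: SCP-1 catalytic fragment, aa 76-261. Medium: Acidic Tris acetate buffer with magnesium and detergent. Signal: colorimetric free-phosphate detection, absorbance 630 nm. Read-out basis: % inhibition of SCP-1 phosphate liberation. Reagent: Phosphorylated 17-residue peptide substrate.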
STEP inh: STEP (human) phosphatase inhibition. P54829. recombinant STEP, OMFP fluorogenic substrate, fluorescence. inhibition, % at 20 µM. actives 0.25% (n = 360,000). AID 588621;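 active = inhibition at 20 µM, scaled per plate between control wells, above about 37%, limit read from the data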
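Also added – OMFP at 25 µM · Test system – STEP tyrosine phosphatase · Technique – FITC-channel fluorescence of OMFP product · Schedule – 20 min at room temperature, dark · Evaluation – control-normalized % inhibition with plate pattern correction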
LMPTP block: blocks human LMPTP phosphatase | recombinant LMPTP-A, OMFP fluorogenic substrate, fluorescence intensity | inhibition, % at 20 µM | actives 0.22% (n = 360,000) | AID 651560;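 active = compounds that cut the enzyme signal by at least half of the control window in the single-dose screen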
Target sequence (P24666 whole entry, looked up): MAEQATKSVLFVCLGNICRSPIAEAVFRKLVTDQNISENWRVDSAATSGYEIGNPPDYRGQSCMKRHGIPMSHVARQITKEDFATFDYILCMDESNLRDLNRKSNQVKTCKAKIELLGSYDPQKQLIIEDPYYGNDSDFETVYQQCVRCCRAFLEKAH
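Test system – LMPTP-A phosphatase enzyme · Quantity – 0.625 nM LMPTP-A final · Reagent – OMFP substrate, 400 µM final · Dosing – one test concentration per compound, 20 µM, with 3% DMSO overall · Timing – 50 min enzyme reaction at room temperature, protected from light · Detection – fluorescence intensity · Controls – substrate-only low control, DMSO enzyme-plus-substrate high control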
SUMO1-SIM PPI: alters human SUMO1 binding to SIM partners. SUMO1 binding to a labelled peptide, TR-FRET, 1 h. inhibition, % at 20 µM. actives 0.33% (n = 360,000); in the data active = inhibition above about 37%
Hits are given with their value. A selection: hits, their analogues and other compounds. The true share with any hit is near 1.7%.

Cc1ccc(C(=O)N/N=C/c2ccc([N+](=O)[O-])s2)cc1 was read as DNMT1 block inactive, Scp-1 inhibitor 104, STEP inh inactive, LMPTP block inactive and SUMO1-SIM PPI inactive.
Screening COC(=O)CCC(=O)OC1(C)C(=O)C2=COC(c3ccc(OC)cc3)=CC2=C(Br)C1=O (stereo unspecified) returned Scp-1 inhibitor inactive.
`CCOc1ccc(CCNC(=O)CN2C(=O)NC3(CCCCCC3)C2=O)cc1OCC` gave DNMT1 block inactive, Scp-1 inhibitor inactive, STEP inh inactive, LMPTP block inactive and SUMO1-SIM PPI 47.6.
Screening COc1ccc(C(=O)/C(C#N)=N/Nc2ccc([N+](=O)[O-])cc2)cc1 returned DNMT1 block inactive, Scp-1 inhibitor 65.6, STEP inh 95.8, LMPTP block 73.4 and SUMO1-SIM PPI inactive.
`CCCn1nnnc1NCc1ccc(N2CCCC2)cc1` gave DNMT1 block inactive, Scp-1 inhibitor inactive, STEP inh inactive, LMPTP block inactive and SUMO1-SIM PPI inactive.
For O=C(NCc1ccccc1C(F)(F)F)c1cccc2c1C(=O)c1ccc(N3CCC(N4CCCCC4)CC3)cc1S2(=O)=O the results were DNMT1 block inactive, STEP inh inactive, LMPTP block inactive and SUMO1-SIM PPI 49.8.
Screening C=CCn1cc(/C=C/c2cc[n+](C)cc2)c2ccccc21 returned DNMT1 block inactive, Scp-1 inhibitor inactive, STEP inh inactive, LMPTP block inactive and SUMO1-SIM PPI inactive.
`COc1cccc(-c2csc3nnc(SCC(=O)c4ccc(NC(C)=O)cc4)n23)c1` gave DNMT1 block inactive, Scp-1 inhibitor inactive, STEP inh inactive, LMPTP block inactive and SUMO1-SIM PPI 43.
Screening O=c1cc(-c2ccccc2Cl)oc2ccc([N+](=O)[O-])c(O)c12 returned DNMT1 block inactive, Scp-1 inhibitor inactive, STEP inh inactive, LMPTP block inactive and SUMO1-SIM PPI inactive.
Cc1ccc(S(=O)(=O)NC(=O)c2cccc(Br)c2)cc1 was read as DNMT1 block inactive, Scp-1 inhibitor inactive, STEP inh inactive, LMPTP block inactive and SUMO1-SIM PPI inactive.
`Cc1ccc(C)c(S(=O)(=O)NCCOc2nc(NC(C)C)nc(NC(C)C)n2)c1` gave DNMT1 block inactive, Scp-1 inhibitor inactive, STEP inh inactive, LMPTP block inactive and SUMO1-SIM PPI inactive.
Screening CCCCCN(C(=O)CCC(=O)OCC(=O)c1ccc(CCC)cc1)c1c(N)n(CCCC)c(=O)[nH]c1=O returned DNMT1 block inactive, Scp-1 inhibitor inactive, STEP inh inactive, LMPTP block inactive and SUMO1-SIM PPI inactive.
`C=C(C)C(=O)Nc1cccc(C2=NOC3(C2)C[C@@H](C(N)=O)N(C(=O)c2ccc(OC)cc2)C3)c1` (stereo partly specified) gave DNMT1 block 95.8, Scp-1 inhibitor 99.4, STEP inh inactive, LMPTP block inactive and SUMO1-SIM PPI 106.8.
For O=C(CSc1nnc(C2CC2)n1CC1CCCO1)Nc1cccc(Cl)c1 (stereo unspecified) the results were DNMT1 block inactive, Scp-1 inhibitor inactive, STEP inh inactive, LMPTP block inactive and SUMO1-SIM PPI inactive.
CN(Cc1ccccc1)C1=CC(=[N+]2CCCC2)CC(C)(C)C1 was read as DNMT1 block inactive, Scp-1 inhibitor 102.9, STEP inh inactive, LMPTP block inactive and SUMO1-SIM PPI inactive.
`CC(C)N1C(=O)S/C(=C\c2ccc(-c3ccc(Cl)c(C(=O)O)c3)o2)C1=O` gave DNMT1 block inactive, Scp-1 inhibitor 68, STEP inh inactive, LMPTP block inactive and SUMO1-SIM PPI inactive.
Screening O=C(COc1cccc(Br)c1)N/N=C/c1ccc2c(c1)OCCO2 returned DNMT1 block inactive, STEP inh inactive, LMPTP block inactive and SUMO1-SIM PPI inactive.
For CC1=C(C#N)c2nc(N)c(C#N)c(C)c2/C1=C\c1ccc(-c2ccccc2C(=O)O)o1 the results were DNMT1 block 61.9, Scp-1 inhibitor 62.8, STEP inh inactive, LMPTP block inactive and SUMO1-SIM PPI inactive.
NC(=S)NN=C1Cc2cccc3cccc1c23 was read as DNMT1 block inactive, Scp-1 inhibitor inactive, STEP inh inactive, LMPTP block 53 and SUMO1-SIM PPI inactive.
For O=C(O)c1c[nH]c2ccc(S(=O)(=O)N3CCN(c4ccc(F)cc4)CC3)cc2c1=O the results were DNMT1 block inactive, Scp-1 inhibitor inactive, STEP inh 75.8, LMPTP block 58.8 and SUMO1-SIM PPI inactive.
